Reference: ChEMBL document CHEMBL1148762, “Lysosome and HER3 (ErbB3) selective anticancer agent kahalalide F: semisynthetic modifications and antifungal lead-exploration studies” (J Med Chem, 2007)
Converted amounts (≈) assume the structure as drawn.

Assays:
[1] = tested on: Fusarium solani; experiment: Antimicrobial activity against Fusarium solani at 3 uM after 48 hrs by microtiter assay; format: functional
Method in brief: (§1)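 96-well microdilution broth assay with conidia (3 × 10^5 conidia/mL, harvested from 7-day PDA cultures and filtered) against F. oxysporum, F. proliferatum and F. solani at 0.3, 3 and 30 µM. Plates were held at 24 ± 1 °C under a 12 h photoperiod. Growth was read at 620 nm at 24, 48 and 72 h and reported as percent inhibition from mean absorbance with standard error.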

[2] = tested on: Fusarium oxysporum; experiment: Antimicrobial activity against Fusarium oxysporum at 0.3 uM after 72 hrs by microtiter assay; format: functional; method in brief: as §1
[3] = tested on: SK-OV-3; experiment: Cytotoxicity against human SK-OV3 cells; format: functional
Method in brief: (§2)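 NCI Developmental Therapeutics Program cell panel. GI50 is the concentration that reduces growth of treated cells to half that of untreated controls. TGI is the concentration that completely halts growth.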

[4] = tested on: SNB-75; experiment: Cytotoxicity against human SNB75 cells; format: functional; method in brief: as §2
[5] = tested on: Candida albicans; experiment: Antimicrobial activity against Candida albicans ATCC 90028; format: functional, organism-based
[6] = tested on: UACC-257; experiment: Cytotoxicity against human UACC257 cells; format: functional; method in brief: as §2
[7] = tested on: T47D; experiment: Cytotoxicity against human T47D cells; format: functional; method in brief: as §2
[8] = tested on: Fusarium proliferatum; experiment: Antimicrobial activity against Fusarium proliferatum at 3 uM after 72 hrs by microtiter assay; format: functional; method in brief: as §1
[9] = tested on: Fusarium oxysporum; experiment: Antimicrobial activity against Fusarium oxysporum at 30 uM after 48 hrs by microtiter assay; format: functional; method in brief: as §1
[10] = tested on: Fusarium oxysporum; experiment: Antimicrobial activity against Fusarium oxysporum at 3 uM after 48 hrs by microtiter assay; format: functional; method in brief: as §1
[11] = tested on: PC-3; experiment: Cytotoxicity against human PC3 cells; format: functional; method in brief: as §2
[12] = tested on: RPMI-8226; experiment: Cytotoxicity against human RPMI8226 cells; format: functional; method in brief: as §2
[13] = tested on: Fusarium proliferatum; experiment: Antimicrobial activity against Fusarium proliferatum at 30 uM after 72 hrs by microtiter assay; format: functional; method in brief: as §1
[14] = tested on: COLO 205; experiment: Cytotoxicity against human COLO205 cells; format: functional; method in brief: as §2
[15] = tested on: NCI-H322M; experiment: Cytotoxicity against human NCI-H322M cells; format: functional; method in brief: as §2
[16] = tested on: Fusarium solani; experiment: Antimicrobial activity against Fusarium solani at 30 uM after 48 hrs by microtiter assay; format: functional; method in brief: as §1
[17] = tested on: Aspergillus fumigatus; experiment: Antimicrobial activity against Aspergillus fumigatus ATCC 90906; format: functional, organism-based
[18] = tested on: Mycobacterium intracellulare; experiment: Antimicrobial activity against Mycobacterium intracellular ATCC 23068; format: functional, organism-based
[19] = tested on: Leishmania donovani; experiment: Antiparasitic activity against Leishmania donovani; format: functional, organism-based
[20] = tested on: Fusarium oxysporum; experiment: Antimicrobial activity against Fusarium oxysporum at 0.3 uM after 48 hrs by microtiter assay; format: functional; method in brief: as §1
[21] = tested on: KM12; experiment: Cytotoxicity against human KM12 cells; format: functional; method in brief: as §2
[22] = tested on: Fusarium solani; experiment: Antimicrobial activity against Fusarium solani at 0.3 uM after 48 hrs by microtiter assay; format: functional; method in brief: as §1
[23] = tested on: Fusarium oxysporum; experiment: Antimicrobial activity against Fusarium oxysporum at 30 uM after 72 hrs by microtiter assay; format: functional; method in brief: as §1
[24] = tested on: Fusarium solani; experiment: Antimicrobial activity against Fusarium solani at 0.3 uM after 72 hrs by microtiter assay; format: functional; method in brief: as §1
[25] = tested on: Fusarium solani; experiment: Antimicrobial activity against Fusarium solani at 30 uM after 72 hrs by microtiter assay; format: functional; method in brief: as §1
[26] = tested on: DU-145; experiment: Cytotoxicity against human DU145 cells; format: functional; method in brief: as §2
[27] = tested on: Fusarium proliferatum; experiment: Antimicrobial activity against Fusarium proliferatum at 0.3 uM after 48 hrs by microtiter assay; format: functional; method in brief: as §1
[28] = tested on: Fusarium solani; experiment: Antimicrobial activity against Fusarium solani at 3 uM after 72 hrs by microtiter assay; format: functional; method in brief: as §1
[29] = tested on: Fusarium proliferatum; experiment: Antimicrobial activity against Fusarium proliferatum at 30 uM after 48 hrs by microtiter assay; format: functional; method in brief: as §1
[30] = tested on: A549; experiment: Cytotoxicity against human A549 cells; format: functional; method in brief: as §2
[31] = tested on: Fusarium oxysporum; experiment: Antimicrobial activity against Fusarium oxysporum at 3 uM after 72 hrs by microtiter assay; format: functional; method in brief: as §1
[32] = tested on: Cryptococcus neoformans; experiment: Antimicrobial activity against Cryptococcus neoformans ATCC 90113; format: functional, organism-based
[33] = tested on: Mycobacterium tuberculosis; experiment: Antibacterial activity against Mycobacterium tuberculosis H37Rv at 16 ug/mL by micro plate alamar blue assay; format: functional
Method in brief: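 M. tuberculosis H37Rv ATCC 27294 grown in BACTEC 12B medium; microplate Alamar blue assay (MABA). Primary screen at a single concentration of 16 µg/mL, read as percent inhibition.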

[34] = tested on: HT-29; experiment: Cytotoxicity against human HT29 cells; format: functional; method in brief: as §2
[35] = tested on: Fusarium proliferatum; experiment: Antimicrobial activity against Fusarium proliferatum at 0.3 uM after 72 hrs by microtiter assay; format: functional; method in brief: as §1
[36] = tested on: Mycobacterium tuberculosis; experiment: Antibacterial activity against Mycobacterium tuberculosis H37Rv by micro plate alamar blue assay; format: functional
[37] = tested on: HCT-15; experiment: Cytotoxicity against human HCT15 cells; format: functional; method in brief: as §2
[38] = tested on: HCC 2998; experiment: Cytotoxicity against human HCC2998 cells; format: functional; method in brief: as §2
[39] = tested on: ACHN; experiment: Cytotoxicity against human ACHN cells; format: functional; method in brief: as §2
[40] = tested on: Fusarium proliferatum; experiment: Antimicrobial activity against Fusarium proliferatum at 3 uM after 48 hrs by microtiter assay; format: functional; method in brief: as §1
[41] = tested on: Hs-578T; experiment: Cytotoxicity against human HS578T cells; format: functional; method in brief: as §2

C/C=C1\NC(=O)[C@H](Cc2ccccc2)NC(=O)[C@@H](C(C)C)NC(=O)[C@@H]([C@@H](C)CC)NC(=O)[C@H](NC(=O)[C@H](NC(=O)[C@H](CCCNCc2cccs2)NC(=O)[C@H]2CCCN2C(=O)[C@H](NC(=O)[C@@H](NC(=O)[C@@H](NC(=O)[C@H](NC(=O)CCCC(C)C)C(C)C)[C@@H](C)O)C(C)C)C(C)C)[C@@H](C)CC)[C@@H](C)OC(=O)[C@H](C(C)C)NC1=O
inhibition at 3 µM [1]: 47% | inhibition at 0.3 µM [2]: 0% | GI50 [3]: 0.223 µM | TGI [3]: 0.485 µM | GI50 [4]: 1.01 µM | TGI [4]: 2.19 µM | MFC [5]: 20 µM (≈ 31.5 µg/mL) | MIC [5]: 10 µM (≈ 15.7 µg/mL) | GI50 [6]: 1.44 µM | TGI [6]: 2.82 µM | GI50 [7]: 0.191 µM | TGI [7]: 0.394 µM | inhibition at 3 µM [8]: 0% | inhibition at 30 µM [9]: 98.8% | inhibition at 3 µM [10]: 13.7% | GI50 [11]: 0.228 µM | TGI [11]: 0.665 µM | GI50 [12]: 1.27 µM | TGI [12]: 2.76 µM | inhibition at 30 µM [13]: 99% | GI50 [14]: 0.243 µM | GI50 [15]: 0.167 µM | TGI [15]: 0.304 µM | inhibition at 30 µM [16]: 99% | MFC [17]: 20 µM (≈ 31.5 µg/mL) | MIC [17]: 10 µM (≈ 15.7 µg/mL) | MBC [18]: > 20 µM | MIC [18]: > 20 µM | IC90 [19]: 34 mg/L (≈ 21.6 µM) | inhibition at 0.3 µM [20]: 0% | GI50 [21]: 1.01 µM | TGI [21]: 2.19 µM | inhibition at 0.3 µM [22]: 0% | inhibition at 30 µM [23]: 99.2% | inhibition at 0.3 µM [24]: 0% | inhibition at 30 µM [25]: 99.3% | GI50 [26]: 0.144 µM | TGI [26]: 0.292 µM | inhibition at 0.3 µM [27]: 0% | inhibition at 3 µM [28]: 32.9% | inhibition at 30 µM [29]: 98.7% | GI50 [30]: 0.166 µM | inhibition at 3 µM [31]: 0% | MFC [32]: 10 µM (≈ 15.7 µg/mL) | MIC [32]: 5 µM (≈ 7.87 µg/mL) | inhibition at 16 µg/mL [33]: 92% | GI50 [34]: 0.187 µM | inhibition at 0.3 µM [35]: 0% | MIC [36]: 15.5 mg/L (≈ 9.85 µM) | GI50 [37]: 0.416 µM | TGI [37]: 1.36 µM | GI50 [38]: 0.255 µM | TGI [38]: 0.971 µM | GI50 [39]: 1.32 µM | TGI [39]: 2.37 µM | inhibition at 3 µM [40]: 4.8% | GI50 [41]: 0.427 µM | TGI [41]: 2.13 µM
